Active and inactive are the calls of the source. No cut-off for these calls is given here.
Key:
[1] = system: RAW264.7; test: Cytotoxicity against mouse RAW264.7 cells assessed as reduction in cell viability after 24 hrs by MTT assay; format: functional, cell-based; conditions: RAW264.7, 24 h
Method in brief: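 RAW 264.7 mouse macrophage line kept in RPMI 1640 with 10% FBS, L-glutamine and antibiotics. Treated with 1–100 μM for 24 h, then MTT at 37 °C for 4 h. Formazan taken up in DMSO and read at 540 nm. Triplicate, at least three independent experiments. IC50 is the concentration giving 50% loss of viability relative to untreated cells.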

[2] = system: RAW264.7; test: Decrease in IAP protein expression in mouse RAW264.7 cells at 5 uM by Western blot; format: functional, cell-based
Method in brief: (§1)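 RAW 264.7 cells incubated with 5 μM and sampled at several time points. Cytosolic extracts run on SDS–PAGE (10–15% gels) and blotted to PVDF. Probed for p53, Bax, Bcl-2, Bcl-xl, XIAP, IAP-1 and IAP-2, then HRP secondary and chemiluminescence. β-actin served as loading control. Protein measured by Bio-Rad assay.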

[3] = system: RAW264.7; test: Decrease in Bcl-xl protein expression in mouse RAW264.7 cells at 5 uM by Western blot; format: functional, cell-based; method in brief: as §1
[4] = system: RAW264.7; test: Increase in p53 protein expression in mouse RAW264.7 cells at 5 uM by Western blot; format: functional, cell-based; method in brief: as §1
[5] = system: HeLa; test: Cytotoxicity against human HeLa cells assessed as reduction in cell viability after 24 hrs by MTT assay; format: functional, cell-based
Method in brief: (§2)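 Cancer cells kept in DMEM with 10% FBS, L-glutamine and antibiotics. Exposed to 1–100 μM for 24 h, then MTT at 37 °C for 4 h. Formazan dissolved in DMSO and read at 540 nm. Triplicate wells, at least three independent experiments. Viability reduction expressed against untreated cultures. IC50 is the concentration giving 50% loss of viability.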

[6] = system: RAW264.7; test: Induction of apoptosis in mouse RAW264.7 cells assessed as caspase 3 activation at 5 uM after 24 hrs by fluorimetry; format: functional, cell-based
Method in brief: (§3)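 RAW cells treated with 5 μM for 24 h, with or without 40 μM z-VAD. Caspase activity read fluorimetrically in cytosolic extracts. Substrates: Ac-DEVD-AMC for caspase-3, Ac-IETD-AFC for caspase-8, Ac-LEHD-AFC for caspase-9. Means ± SD of three independent experiments run in triplicate.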

[7] = system: HepG2; test: Cytotoxicity against human HepG2 cells assessed as reduction in cell viability after 24 hrs by MTT assay; format: functional, cell-based; conditions: HepG2, 24 h; method in brief: as §2
[8] = Toxicity in thioglycolate-induced mouse peritoneal macrophages assessed as reduction in cell viability after 24 hrs by MTT assay; format: cell-based; conditions: peritoneal macrophage cell
Method in brief: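 Primary peritoneal macrophages from thioglycolate-injected mice exposed to a range of concentrations for 24 h. Viability read by MTT at 37 °C for 4 h, formazan dissolved in DMSO, absorbance at 540 nm. Three independent experiments in duplicate, means ± SD.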

[9] = system: RAW264.7; test: Induction of apoptosis in mouse RAW264.7 cells at 5 uM in presence of 40 uM caspase inhibitor z-VAD after 24 hrs by flow cytometry; format: functional, cell-based
Method in brief: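 RAW 264.7 cells given 5 μM for 24 h, with or without 40 μM z-VAD. Stained with 0.005% (w/v) PI and analysed by flow cytometry. Apoptotic percentage taken from a forward scatter versus PI fluorescence dot plot. Three independent experiments in triplicate, means ± SD.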

[10] = system: RAW264.7; test: Induction of apoptosis in mouse RAW264.7 cells assessed as caspase 9 activation at 5 uM after 24 hrs by fluorimetry; format: functional, cell-based; method in brief: as §3
[11] = system: RAW264.7; test: Induction of apoptosis in mouse RAW264.7 cells assessed as caspase 8 activation at 5 uM in presence of 40 uM caspase inhibitor z-VAD after 24 hrs by fluorimetric assay; format: functional, cell-based; method in brief: as §3
[12] = system: RAW264.7; test: Decrease in Bcl-2 protein expression in mouse RAW264.7 cells at 5 uM by Western blot; format: functional, cell-based; method in brief: as §1
[13] = Toxicity in thioglycolate-induced mouse peritoneal macrophages assessed as induction of apoptosis after 24 hrs by flow cytometry; format: cell-based; conditions: peritoneal macrophage cell
Method in brief: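 Peritoneal macrophages collected from thioglycolate-injected mice and treated across a concentration range for 24 h. Stained with PI and analysed by flow cytometry for apoptotic percentage. Means ± SD of three independent experiments done in duplicate.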

[14] = system: RAW264.7; test: Induction of apoptosis in mouse RAW264.7 cells at 1 to 25 uM after 24 hrs by flow cytometry; format: functional, cell-based
Method in brief: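 RAW 264.7 cells exposed to 1–25 μM for 24 h. Stained with 0.005% (w/v) propidium iodide and analysed at once by flow cytometry. Apoptotic and necrotic fractions taken from a forward scatter versus PI fluorescence dot plot. Means ± SD of three independent experiments in triplicate.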

[15] = system: RAW264.7; test: Increase in Bax protein expression in mouse RAW264.7 cells at 5 uM by Western blot; format: functional, cell-based; method in brief: as §1
[16] = system: RAW264.7; test: Induction of apoptosis in mouse RAW264.7 cells assessed as caspase 8 activation at 5 uM after 24 hrs by fluorimetry; format: functional, cell-based; method in brief: as §3
[17] = system: RAW264.7; test: Induction of apoptosis in mouse RAW264.7 cells assessed as caspase 3 activation at 5 uM in presence of 40 uM caspase inhibitor z-VAD after 24 hrs by fluorimetric assay; format: functional, cell-based; method in brief: as §3
[18] = system: HT-29; test: Cytotoxicity against human HT-29 cells assessed as reduction in cell viability after 24 hrs by MTT assay; format: functional, cell-based; conditions: HT-29, 24 h; method in brief: as §2
[19] = system: RAW264.7; test: Induction of apoptosis in mouse RAW264.7 cells assessed as caspase 9 activation at 5 uM in presence of 40 uM caspase inhibitor z-VAD after 24 hrs by fluorimetric assay; format: functional, cell-based; method in brief: as §3

C=C1C[C@@]23CC[C@@H]4[C@](C)(CO)CCC[C@@]4(C)C2=CC[C@@H]1C3
IC50 [1]: 35 µM

COC(=O)[C@]1(C)CCC[C@@]2(C)[C@@H]3CC[C@@H]4C[C@]3(C=C4C=O)CC[C@@H]21
IC50 [1]: 25 µM

C=C1C(=O)[C@@]23CC[C@H]4[C@@](C)(CCC[C@@]4(C)C(=O)O)[C@@H]2CC[C@@H]1C3
IC50 [1]: 35 µM

COC(=O)[C@]1(C)CCC[C@@]2(C)[C@@H]3CC[C@@H]4C[C@@]3(CC[C@@H]21)C[C@]4(O)CO
IC50 [1]: 10 µM

C=C1C[C@@]23CC[C@H]4[C@@](C)(CCC[C@@]4(C)C(=O)OC)[C@@H]2CC[C@@H]1C3 [KAURENOIC ACID METHYL ESTER]
IC50 [1]: 75 µM

COC(=O)[C@]1(C)CCC[C@@]2(C)[C@@H]3CC[C@@H]4C[C@@]3(CC[C@@H]21)C[C@H]4C [DIHYDRO KAURENOIC ACID METHYL ESTER]
IC50 [1]: 75 µM

C=C1[C@@H]2CC[C@H]3[C@]4(C)CCC[C@@](C)(C(=O)O)[C@H]4CC[C@]3(C2)[C@H]1OC(C)=O
IC50 [1]: 25 µM

COC(=O)[C@]1(C)CCC[C@@]2(C)[C@@H]3CC[C@@H]4C[C@@]3(CC[C@@H]21)C[C@H]4C=O
IC50 [1]: > 100 µM

C=C1C[C@@]23CC[C@@H]4[C@](C)(C(=O)OCc5ccccc5)CCC[C@@]4(C)C2=CC[C@@H]1C3 [GRANDIFLORENIC ACID BENZYL ESTER]
IC50 [1]: 65 µM

C=C1[C@@H]2CC=C3[C@@](CC[C@@H]4[C@](C)(C(=O)OC)CCC[C@@]34C)(C2)[C@H]1OC(C)=O
IC50 [1]: 35 µM

C=C1C[C@@]23CC[C@H]4[C@@](C)(CCC[C@@]4(C)C(=O)OCc4ccccc4)[C@@H]2CC[C@@H]1C3 [KAURENOIC ACID BENZYL ESTER]
IC50 [1]: 25 µM

COC(=O)[C@]1(C)CCC[C@@]2(C)[C@@H]3CC[C@@H]4C[C@@]3(CC[C@@H]21)C[C@@]4(C)OC
IC50 [1]: > 100 µM

COC(=O)[C@]1(C)CCC[C@@]2(C)[C@@H]3CC[C@@H]4C[C@]3(C=C4C)CC[C@@H]21
IC50 [1]: 100 µM

COC(=O)[C@]1(C)CCC[C@@]2(C)[C@@H]3CC[C@@H]4C[C@@]3(CC[C@@H]21)C[C@@]4(C)Cl
IC50 [1]: > 100 µM

C=C1[C@@H]2CC[C@H]3[C@]4(C)CCC[C@@](C)(C(=O)OC)[C@H]4CC[C@]3(C2)[C@H]1OC(C)=O
IC50 [1]: 25 µM

C=C1[C@@H]2CC=C3[C@@](CC[C@@H]4[C@](C)(C(=O)OC)CCC[C@@]34C)(C2)[C@H]1O
IC50 [1]: > 100 µM

COC(=O)[C@]1(C)CCC[C@@]2(C)[C@@H]3CC[C@@H]4C[C@@]3(CC[C@@H]21)C(=O)[C@H]4CCc1ccccc1
IC50 [1]: > 100 µM

C=C1C[C@@]23CC[C@H]4[C@@](C)(CCC[C@@]4(C)C(=O)O)[C@@H]2CC[C@@H]1C3 [KAURENOIC ACID]
IC50 [1]: > 100 µM

C=C1C[C@@]23CC[C@@H]4[C@](C)(C(=O)OC)CCC[C@@]4(C)C2=CC[C@@H]1C3 [GRANDIFLORENIC ACID METHYL ESTER]
IC50 [1]: 35 µM

C=C1C[C@@]23CC[C@@H]4[C@](C)(CO)CCC[C@@]4(C)[C@@H]2CC[C@@H]1C3
IC50 [1]: > 100 µM

COC(=O)[C@]1(C)CCC[C@@]2(C)[C@@H]3CC[C@@H]4C[C@@]3(CC[C@@H]21)C(=O)C41CCN=N1 (stereo partly specified)
IC50 [1]: 100 µM

COC(=O)[C@]1(C)CCC[C@@]2(C)C3=CC[C@@H]4C[C@@]3(CC[C@H]12)C[C@]4(O)CO
IC50 [1]: 25 µM

C=C1C(=O)[C@@]23CC[C@@H]4[C@](C)(C(=O)OC)CCC[C@@]4(C)C2=CC[C@@H]1C3
Activity [2]: Active | Activity [3]: Active | Activity [4]: Active | IC50 [5]: 25 µM | Activity [6]: Active | IC50 [7]: > 100 µM | Activity [8]: Non-toxic | Activity [9]: inactive | Activity [10]: Active | Activity [11]: inactive | Activity [12]: Active | Activity [13]: Non-toxic | Activity [14]: Active | Activity [15]: Active | Activity [16]: Active | Activity [17]: inactive | IC50 [1]: 5 µM | IC50 [18]: 25 µM | Activity [19]: inactive

C=C1[C@@H]2CC[C@H]3[C@]4(C)CCC[C@@](C)(C(=O)O)[C@H]4CC[C@]3(C2)[C@H]1O
IC50 [1]: > 100 µM

COC(=O)[C@]1(C)CCC[C@@]2(C)C3=CC[C@@H]4C[C@]3(C=C4C=O)CC[C@H]12
Activity [2]: Active | Activity [3]: Active | Activity [4]: Active | IC50 [5]: 10 µM | Activity [6]: Active | IC50 [7]: 25 µM | Activity [8]: Toxic | Activity [9]: inactive | Activity [10]: Active | Activity [11]: inactive | Activity [12]: Active | Activity [13]: Toxic | Activity [14]: Active | Activity [15]: Active | Activity [17]: inactive | IC50 [1]: 5 µM | IC50 [18]: 40 µM | Activity [19]: inactive

COC(=O)[C@]1(C)CCCC2(C)[C@@H]3CC[C@@H]4C[C@@]3(CC[C@@H]21)C[C@@]41CO1 (stereo partly specified)
IC50 [1]: > 100 µM

COC(=O)[C@]1(C)CCC[C@@]2(C)[C@@H]3CC[C@@H]4C[C@@]3(CC[C@@H]21)C[C@H]4/C=N/O
IC50 [1]: 35 µM

COC(=O)[C@]1(C)CCCC2(C)[C@@H]3CC[C@@H]4C[C@@]3(CC[C@@H]21)C[C@]41CO1 (stereo partly specified)
IC50 [1]: > 100 µM

COC(=O)[C@]1(C)CCC[C@@]2(C)[C@@H]3CC[C@@H]4C[C@@]3(CC[C@@H]21)C[C@@]4(C)O
IC50 [1]: 25 µM

C=C1[C@@H]2CC[C@H]3[C@]4(C)CCC[C@@](C)(C(=O)OC)[C@H]4CC[C@]3(C2)[C@H]1O
IC50 [1]: > 100 µM

C=C1C[C@@]23CC[C@@H]4[C@](C)(C(=O)O)CCC[C@@]4(C)C2=CC[C@@H]1C3 [GRANDIFLORENIC ACID]
IC50 [1]: 15 µM

— ChEMBL document CHEMBL1156919, “Synthesis and induction of apoptosis signaling pathway of ent-kaurane derivatives” (Bioorg Med Chem, 2010)
